In test [1] the target is T1, TLR7 and TLR8 (Homo sapiens) (UniProt Q9NYK1+Q9NR97). The experiment in a line: Agonist activity at TLR7/TLR8 in human PBMC assessed as induction of TNF-alpha production at 22.5 uM after 24 hrs by flow cytometric analysis. The class given is protein assay. The essentials: (§1)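 PBMCs isolated by Ficoll from three independent donors, plated in triplicate at 5 × 10⁵ cells per well, exposed to 22.5 μM compound for 24 h. Medium assayed for TNF-α and IFN-γ by flow cytometric bead array, IFN-α by ELISA.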

Test [2] concerns the target T2, TLR7 and TLR8 (Mus musculus) (UniProt P58681+P58682). The experiment in a line: Agonist activity at TLR7/TLR8 in C57BL/6 mouse BMDC assessed as induction of TNF-alpha production at 30 uM after 3 days by flow cytometric analysis. In kind it is protein assay. The essentials: (§2)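 BMDCs from femoral marrow of 6−8-week C57BL/6 mice; red cells lysed (0.83% NH₄Cl, 0.1% KHCO₃, 0.009% EDTA); 5 million cells per well cultured six days in complete RPMI with mouse GM-CSF 20 ng/mL. Stimulated with 30 μM compound for 3 days; supernatant cytokines quantified by flow cytometric bead array; measured in triplicate.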
For orientation: A flow cytometer gives signals particle by particle.

Test [3] deals with T2, TLR7 and TLR8 (Mus musculus). The experiment in a line: Agonist activity at TLR7/TLR8 in C57BL/6 mouse BMDC assessed as induction of IL-10 production at 30 uM after 3 days by flow cytometric analysis. In kind it is protein assay. The gist of the method:
as §2

The target is the same in test [4]. The experiment in a line: Agonist activity at TLR7/TLR8 in C57BL/6 mouse BMDC assessed as induction of IL-12p40 production at 30 uM after 3 days by flow cytometric analysis. The class given is protein assay. The essentials: as §2
Test [5] concerns the target T1, TLR7 and TLR8 (Homo sapiens). As to the kind of experiment: Agonist activity at TLR7/TLR8 in human PBMC assessed as induction of IFN-alpha production at 22.5 uM after 24 hrs by ELISA. In kind it is protein assay. The essentials: as §1
In general terms: In an ELISA, binding on a coated surface is turned into a signal by an enzyme label.

Test [6] addresses T2, TLR7 and TLR8 (Mus musculus). The experiment in a line: Agonist activity at TLR7/TLR8 in C57BL/6 mouse BMDC assessed as induction of IL-1beta production at 30 uM after 3 days by flow cytometric analysis. The class given is protein assay. The gist of the method: as §2
Test [7] addresses T1, TLR7 and TLR8 (Homo sapiens). As to the kind of experiment: Agonist activity at TLR7/TLR8 in human PBMC assessed as induction of IFN-gamma production at 22.5 uM after 24 hrs by flow cytometric analysis. The class given is protein assay. The essentials:
as §1

Test [8] deals with T3, Toll-like receptor 8 (Homo sapiens, UniProt Q9NR97).
T3 sequence (Q9NR97 whole entry): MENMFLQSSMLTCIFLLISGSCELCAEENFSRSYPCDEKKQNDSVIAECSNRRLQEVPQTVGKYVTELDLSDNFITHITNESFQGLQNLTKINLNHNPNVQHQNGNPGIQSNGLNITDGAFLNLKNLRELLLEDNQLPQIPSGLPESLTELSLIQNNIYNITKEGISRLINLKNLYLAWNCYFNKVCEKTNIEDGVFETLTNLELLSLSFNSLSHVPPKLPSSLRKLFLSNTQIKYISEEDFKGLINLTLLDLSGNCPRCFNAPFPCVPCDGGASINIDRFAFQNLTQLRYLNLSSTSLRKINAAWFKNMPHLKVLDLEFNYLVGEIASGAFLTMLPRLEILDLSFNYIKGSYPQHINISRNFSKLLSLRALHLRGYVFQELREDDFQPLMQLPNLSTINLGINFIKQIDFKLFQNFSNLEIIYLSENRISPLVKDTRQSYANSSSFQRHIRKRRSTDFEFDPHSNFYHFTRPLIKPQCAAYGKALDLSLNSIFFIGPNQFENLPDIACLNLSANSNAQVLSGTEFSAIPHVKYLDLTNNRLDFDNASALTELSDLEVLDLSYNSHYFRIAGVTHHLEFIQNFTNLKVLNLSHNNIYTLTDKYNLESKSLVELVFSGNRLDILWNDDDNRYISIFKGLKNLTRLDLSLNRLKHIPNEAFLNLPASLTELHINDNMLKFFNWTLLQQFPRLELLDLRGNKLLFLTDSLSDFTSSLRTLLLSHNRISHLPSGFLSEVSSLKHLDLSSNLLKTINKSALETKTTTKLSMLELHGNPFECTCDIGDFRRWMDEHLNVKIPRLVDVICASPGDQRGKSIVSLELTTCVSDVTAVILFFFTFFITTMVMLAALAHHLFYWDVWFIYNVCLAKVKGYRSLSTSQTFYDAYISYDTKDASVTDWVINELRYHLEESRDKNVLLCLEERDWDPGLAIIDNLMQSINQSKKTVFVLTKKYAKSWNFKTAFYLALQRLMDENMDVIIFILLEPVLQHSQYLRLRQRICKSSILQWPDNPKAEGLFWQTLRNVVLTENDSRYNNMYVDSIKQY
As to the kind of experiment: Agonist activity at human TLR-8 expressed in HEK293 cells after 24 hrs by SEAP reporter gene assay. The class given is cell-based. The gist of the method: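 HEK-293 cells transfected with human TLR-7 or TLR-8 plus NF-κB-inducible SEAP reporter; stimulated with 30 μM compound in DMEM/10% FBS for 24 h. Supernatant incubated with Quanti-blue substrate 1 h at 37 °C; SEAP read as absorbance at 650 nm.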

Test [9] concerns the target T4, Toll-like receptor 7 (Homo sapiens, UniProt Q9NYK1).
T4 sequence (Q9NYK1 whole entry): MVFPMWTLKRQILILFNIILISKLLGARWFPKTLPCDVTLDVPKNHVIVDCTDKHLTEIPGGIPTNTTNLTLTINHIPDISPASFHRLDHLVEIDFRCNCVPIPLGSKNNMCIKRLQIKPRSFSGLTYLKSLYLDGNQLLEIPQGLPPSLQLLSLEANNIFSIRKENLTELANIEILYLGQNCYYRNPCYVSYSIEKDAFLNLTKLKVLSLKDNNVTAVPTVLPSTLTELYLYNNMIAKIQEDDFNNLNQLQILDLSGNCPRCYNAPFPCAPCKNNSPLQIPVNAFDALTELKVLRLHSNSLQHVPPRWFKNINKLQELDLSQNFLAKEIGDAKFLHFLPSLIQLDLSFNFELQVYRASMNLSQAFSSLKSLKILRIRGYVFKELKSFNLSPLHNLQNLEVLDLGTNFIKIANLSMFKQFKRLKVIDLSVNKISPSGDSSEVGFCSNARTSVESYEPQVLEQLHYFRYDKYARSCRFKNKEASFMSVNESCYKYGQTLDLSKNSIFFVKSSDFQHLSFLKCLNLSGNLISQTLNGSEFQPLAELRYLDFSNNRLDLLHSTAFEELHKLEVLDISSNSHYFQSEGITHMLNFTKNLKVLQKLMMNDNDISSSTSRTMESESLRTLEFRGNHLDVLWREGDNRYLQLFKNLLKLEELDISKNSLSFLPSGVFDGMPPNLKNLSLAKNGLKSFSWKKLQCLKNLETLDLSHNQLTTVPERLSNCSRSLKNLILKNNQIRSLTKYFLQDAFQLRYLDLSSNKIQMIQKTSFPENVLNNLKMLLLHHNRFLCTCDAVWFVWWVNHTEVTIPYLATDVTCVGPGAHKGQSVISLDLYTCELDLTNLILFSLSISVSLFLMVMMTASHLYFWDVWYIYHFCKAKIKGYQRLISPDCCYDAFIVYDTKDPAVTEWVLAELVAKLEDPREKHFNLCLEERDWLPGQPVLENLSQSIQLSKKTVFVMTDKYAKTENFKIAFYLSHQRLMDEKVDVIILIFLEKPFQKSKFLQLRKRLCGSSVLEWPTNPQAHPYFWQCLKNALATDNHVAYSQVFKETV
As to the kind of experiment: Agonist activity at human TLR-7 expressed in HEK293 cells after 24 hrs by SEAP reporter gene assay. The class given is cell-based.

The structures appear in SMILES notation. The source made the active and inactive calls. The calls are words filed in the database; no cut-off is given here.

T2 sequence (P58681 whole entry, looked up): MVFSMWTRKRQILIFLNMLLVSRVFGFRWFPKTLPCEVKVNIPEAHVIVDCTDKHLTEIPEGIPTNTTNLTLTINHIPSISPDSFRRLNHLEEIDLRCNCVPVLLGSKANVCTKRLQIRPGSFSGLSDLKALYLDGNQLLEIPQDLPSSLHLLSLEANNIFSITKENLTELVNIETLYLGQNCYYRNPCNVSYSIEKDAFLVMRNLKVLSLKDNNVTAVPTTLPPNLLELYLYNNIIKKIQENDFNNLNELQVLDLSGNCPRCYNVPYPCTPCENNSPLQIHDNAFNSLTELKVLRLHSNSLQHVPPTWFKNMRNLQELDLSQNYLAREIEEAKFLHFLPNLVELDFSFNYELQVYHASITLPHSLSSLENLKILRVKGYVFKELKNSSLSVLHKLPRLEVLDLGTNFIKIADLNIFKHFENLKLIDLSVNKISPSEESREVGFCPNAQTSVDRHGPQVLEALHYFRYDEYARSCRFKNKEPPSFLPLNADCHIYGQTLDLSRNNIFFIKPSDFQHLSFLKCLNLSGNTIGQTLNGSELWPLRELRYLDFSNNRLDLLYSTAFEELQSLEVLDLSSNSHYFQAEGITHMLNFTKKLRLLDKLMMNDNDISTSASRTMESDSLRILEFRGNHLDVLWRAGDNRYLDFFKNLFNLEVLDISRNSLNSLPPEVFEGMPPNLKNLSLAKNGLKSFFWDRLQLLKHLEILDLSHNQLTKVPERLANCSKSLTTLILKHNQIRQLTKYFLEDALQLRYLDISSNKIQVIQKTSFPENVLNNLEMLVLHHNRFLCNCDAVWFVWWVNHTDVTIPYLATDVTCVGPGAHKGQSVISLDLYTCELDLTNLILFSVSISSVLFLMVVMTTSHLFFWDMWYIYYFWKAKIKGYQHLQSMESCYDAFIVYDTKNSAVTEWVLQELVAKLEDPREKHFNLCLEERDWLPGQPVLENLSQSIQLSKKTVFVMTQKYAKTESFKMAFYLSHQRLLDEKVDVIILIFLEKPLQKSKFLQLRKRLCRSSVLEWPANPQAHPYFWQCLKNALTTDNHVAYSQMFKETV
T2 sequence (P58682 whole entry, looked up): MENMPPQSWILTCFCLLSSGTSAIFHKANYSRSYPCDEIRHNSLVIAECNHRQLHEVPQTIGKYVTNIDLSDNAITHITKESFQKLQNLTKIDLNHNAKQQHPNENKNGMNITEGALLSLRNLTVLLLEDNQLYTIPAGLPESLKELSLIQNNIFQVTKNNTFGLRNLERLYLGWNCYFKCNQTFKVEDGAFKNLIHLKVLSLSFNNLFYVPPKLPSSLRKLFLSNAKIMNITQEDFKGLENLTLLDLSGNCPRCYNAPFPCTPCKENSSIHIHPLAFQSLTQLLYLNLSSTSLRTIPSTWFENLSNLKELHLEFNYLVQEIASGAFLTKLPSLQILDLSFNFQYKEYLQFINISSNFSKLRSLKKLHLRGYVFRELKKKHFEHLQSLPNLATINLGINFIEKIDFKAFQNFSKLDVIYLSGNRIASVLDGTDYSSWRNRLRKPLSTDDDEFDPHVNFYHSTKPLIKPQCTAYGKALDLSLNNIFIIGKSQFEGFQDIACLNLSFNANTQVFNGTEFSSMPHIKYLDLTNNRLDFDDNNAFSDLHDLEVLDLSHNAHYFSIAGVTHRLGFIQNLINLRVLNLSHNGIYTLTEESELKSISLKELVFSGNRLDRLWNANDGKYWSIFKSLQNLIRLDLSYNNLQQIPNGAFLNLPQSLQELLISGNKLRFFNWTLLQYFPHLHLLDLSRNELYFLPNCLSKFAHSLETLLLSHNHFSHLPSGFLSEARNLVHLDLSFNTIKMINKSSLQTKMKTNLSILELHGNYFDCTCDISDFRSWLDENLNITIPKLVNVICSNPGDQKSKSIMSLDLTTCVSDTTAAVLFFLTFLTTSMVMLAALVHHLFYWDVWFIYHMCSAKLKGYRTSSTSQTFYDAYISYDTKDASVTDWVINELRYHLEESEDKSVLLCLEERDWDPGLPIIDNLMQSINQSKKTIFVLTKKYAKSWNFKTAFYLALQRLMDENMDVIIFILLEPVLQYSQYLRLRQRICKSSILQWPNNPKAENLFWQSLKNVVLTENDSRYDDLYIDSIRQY

Regarding `CCCCCc1nc2c(N)nc3cc(C(=O)OC)ccc3c2n1CC(C)(C)O`, the result in test [1], in test [5] and in test [7] was Active. Further, the Activity worked out at 1810 pg/mL in test [2], 37 pg/mL in test [3], 312 pg/mL in test [4] and 1010 pg/mL in [6].
What is called EC50 is the concentration giving half of the maximal effect. In the case of `CC(C)Cn1cnc2c(N)nc3ccccc3c21` [IMIQUIMOD], the EC50 result was “Not Active” in test [8] and 10.7 µM in test [9] (read-out: EC50). Besides, the Activity in [2] worked out at 308 pg/mL; in [3], 17 pg/mL; in test [4] it was 133 pg/mL; in test [6] it was 19 pg/mL.
In the case of `COC(=O)c1ccc2c(c1)nc(N)c1ncn(CC(C)(C)O)c12`, the EC50 result in test [8] and in [9] (hek293) was “Not Active” in each case. The Activity in test [2] came out at 40 pg/mL; in [3], 9 pg/mL; in [4] it was 8 pg/mL; in [6] it was 6 pg/mL.
Take `CCCCc1nc2c(N)nc3cc(C(=O)OC)ccc3c2n1C[C@@H](C)O`: the outcome in [1], in [5] and in test [7] was Active. Besides, the Activity in test [2] worked out at 1160 pg/mL; in test [3], 20 pg/mL; in [4], 416 pg/mL; in [6], 157 pg/mL.
With `CCCCc1nc2c(N)nc3cc(C(=O)OC)ccc3c2n1C[C@H](C)O`, the result in test [1], in test [5] and in test [7] was Active. Also, the Activity in [2] stood at 1190 pg/mL; in test [3], 25 pg/mL; in test [4], 597 pg/mL; in [6], 301 pg/mL.
For `CCCCc1nc2c(N)nc3cc(C(=O)OC)ccc3c2n1CCOC`, the EC50 entry in test [8] was “Not Active”. Besides, the Activity in test [2] stood at 1370 pg/mL; in [3], 22 pg/mL; in test [4], 267 pg/mL; in test [6], 484 pg/mL.
For the compound `CCCCc1nc2c(N)nc3cc(C(=O)OC)ccc3c2n1CC(C)O` (racemic), the result in [1], in [5] and in test [7] was Active. In addition, the Activity in [2] amounted to 1200 pg/mL; in test [3], 22 pg/mL; in test [4], 533 pg/mL; in test [6], 275 pg/mL.
On to `CCCCc1nc2c(N)nc3cc(C(=O)OC)ccc3c2n1CCO`, for which the Activity worked out at 1210 pg/mL in [2], 18 pg/mL in [3], 290 pg/mL in test [4] and 109 pg/mL in test [6].
As to `CCCCc1nc2c(N)nc3cc(C(=O)OC)ccc3c2n1CC(C)(C)O`, the Activity in [2] is 1100 pg/mL; in test [3], 24 pg/mL; in test [4], 393 pg/mL; in [6], 108 pg/mL. Also, the EC50 in test [9] (read-out: EC50) was found to be 1.5 µM.
`CCc1nc2c(N)nc3cc(C(=O)OC)ccc3c2n1CC(C)(C)O`: in test [8], the half-maximal effective concentration (EC50) result is given as “Not Active”. The Activity was 1170 pg/mL in test [2], 24 pg/mL in [3], 78 pg/mL in test [4] and 11 pg/mL in test [6].
For `CCCc1nc2c(N)nc3cc(C(=O)OC)ccc3c2n1CC(C)(C)O` the same measures were “Not Active”, 1170 pg/mL, 23 pg/mL, 365 pg/mL and 33 pg/mL.
As for `CCCCc1nc2c(N)nc3cc(C(=O)OC)ccc3c2n1CCOCc1ccccc1`, the Activity in test [2] turned out to be 2240 pg/mL; in test [3], 25 pg/mL; in test [4], 136 pg/mL; in test [6] it was 104 pg/mL.
On to `COC(=O)c1ccc2c(c1)nc(N)c1nc(C)n(CC(C)(C)O)c12`, for which the EC50 entry in test [8] is recorded as “Not Active”. Further, the Activity in test [2] came out at 819 pg/mL; in test [3] it was 27 pg/mL; in test [4], 73 pg/mL; in test [6], 13 pg/mL.
In the case of `CCOCc1nc2c(N)nc3ccccc3c2n1CC(C)(C)O`, in test [1], the result was Active. Also, the Activity is 1740 pg/mL in test [2], 49 pg/mL in test [3], 236 pg/mL in test [4] and 16 pg/mL in test [6].
On to `COC(=O)c1ccc2c(c1)nc(N)c1nc(Cc3ccccc3)n(CC(C)(C)O)c12`, for which the EC50 entry in test [8] is recorded as “Not Active”. Moreover, the Activity came to 971 pg/mL in test [2], 15 pg/mL in [3], 500 pg/mL in test [4] and 60 pg/mL in test [6].

Values taken from ChEMBL document CHEMBL3112466, “Structure-activity relationship analysis of imidazoquinolines with Toll-like receptors 7 and 8 selectivity and enhanced cytokine induction” (J Med Chem, 2014).
